Active and inactive are the calls of the source. The rule behind the calls is not given here.
Legend:
[1] = system: Mycobacterium tuberculosis; experiment: fT>MIC for >= 1 log reduction in CFU count in Mycobacterium tuberculosis H37Rv in using simulated dose of at 100 mg assessed as time during compound concentration exceeds MIC of 0.25000 ug/ml assuming 5% unbound compound concentration by one compartment human pharmacokinetic model; assay type: functional
Summary of the method: (§1)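 A one-compartment PK model was fitted to human data to get median parameters. It simulated steady-state total and free concentrations for 100, 200 or 400 mg once daily, assuming 5, 7, 10 or 15% unbound drug. Free T>MIC was computed against MICs of 0.03125–0.25 µg/ml and compared with the mouse-derived T>MIC target for 1-log10 kill.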

[2] = system: Mycobacterium tuberculosis; experiment: fT>MIC for >= 1 log reduction in CFU count in Mycobacterium tuberculosis H37Rv in using simulated dose of at 100 mg assessed as time during compound concentration exceeds MIC of 0.03125 ug/ml assuming 7% unbound compound concentration by one compartment human pharmacokinetic model; assay type: functional; summary of the method: as §1
[3] = system: Mycobacterium tuberculosis; experiment: fT>MIC for >= 1 log reduction in CFU count in Mycobacterium tuberculosis H37Rv in using simulated dose of at 400 mg assessed as time during compound concentration exceeds MIC of 0.06250 ug/ml assuming 10% unbound compound concentration by one compartment human pharmacokinetic model; assay type: functional; summary of the method: as §1
[4] = system: Mycobacterium tuberculosis; experiment: fT>MIC for >= 1 log reduction in CFU count in Mycobacterium tuberculosis H37Rv in using simulated dose of at 100 mg assessed as time during compound concentration exceeds MIC of 0.06250 ug/ml assuming 15% unbound compound concentration by one compartment human pharmacokinetic model; assay type: functional; summary of the method: as §1
[5] = system: Mycobacterium tuberculosis; experiment: fT>MIC for >= 1 log reduction in CFU count in Mycobacterium tuberculosis H37Rv in using simulated dose of at 200 mg assessed as time during compound concentration exceeds MIC of 0.25000 ug/ml assuming 5% unbound compound concentration by one compartment human pharmacokinetic model; assay type: functional; summary of the method: as §1
[6] = system: Mycobacterium tuberculosis; experiment: Antitubercular activity against Mycobacterium tuberculosis H37Rv infected in BALB/c mouse at 12.5 mg/kg, po for 5 days relative to control; assay type: functional, organism-based; set-up: dose 12.5 mg/kg
[7] = system: Mycobacterium tuberculosis; experiment: Antitubercular activity against Mycobacterium tuberculosis H37Rv infected in po dosed BALB/c mouse assessed as reduction in log10 CFU count by single dose study; assay type: functional, organism-based
[8] = system: Mycobacterium tuberculosis; experiment: Antimicrobial activity against Mycobacterium tuberculosis H37Rv infected in single po dosed BALB/c mouse assessed as reduction in lung CFU count; assay type: functional
[9] = system: Mycobacterium tuberculosis; experiment: fT>MIC for >= 1 log reduction in CFU count in Mycobacterium tuberculosis H37Rv in using simulated dose of at 400 mg assessed as time during compound concentration exceeds MIC of 0.12500 ug/ml assuming 10% unbound compound concentration by one compartment human pharmacokinetic model; assay type: functional
Summary of the method: (§2)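 Human steady-state simulation: one-compartment PK model fitted to patient data, chosen by AIC. Median PK parameters used to simulate total and free concentrations, assuming 5, 7, 10 or 15% unbound, for 100, 200 and 400 mg once daily. Free levels compared with MICs of 0.03125 to 0.25 µg/ml to give %T>MIC; T>MIC is the cumulative percentage of the dosing interval above MIC.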

[10] = system: Mycobacterium tuberculosis; experiment: fT>MIC for >= 1 log reduction in CFU count in Mycobacterium tuberculosis H37Rv in using simulated dose of at 400 mg assessed as time during compound concentration exceeds MIC of 0.03125 ug/ml assuming 10% unbound compound concentration by one compartment human pharmacokinetic model; assay type: functional; summary of the method: as §1
[11] = system: Mycobacterium tuberculosis; experiment: fT>MIC for >= 1 log reduction in CFU count in Mycobacterium tuberculosis H37Rv in using simulated dose of at 200 mg assessed as time during compound concentration exceeds MIC of 0.03125 ug/ml assuming 5% unbound compound concentration by one compartment human pharmacokinetic model; assay type: functional; summary of the method: as §1
[12] = system: Mycobacterium tuberculosis; experiment: fT>MIC for >= 1 log reduction in CFU count in Mycobacterium tuberculosis H37Rv in using simulated dose of at 100 mg assessed as time during compound concentration exceeds MIC of 0.25000 ug/ml assuming 15% unbound compound concentration by one compartment human pharmacokinetic model; assay type: functional; summary of the method: as §1
[13] = system: Mycobacterium tuberculosis; experiment: fT>MIC for >= 1 log reduction in CFU count in Mycobacterium tuberculosis H37Rv in using simulated dose of at 400 mg assessed as time during compound concentration exceeds MIC of 0.12500 ug/ml assuming 7% unbound compound concentration by one compartment human pharmacokinetic model; assay type: functional; summary of the method: as §2
[14] = system: Mycobacterium tuberculosis; experiment: fT>MIC for >= 1 log reduction in CFU count in Mycobacterium tuberculosis H37Rv in using simulated dose of at 100 mg assessed as time during compound concentration exceeds MIC of 0.06250 ug/ml assuming 7% unbound compound concentration by one compartment human pharmacokinetic model; assay type: functional; summary of the method: as §1
[15] = system: Mycobacterium tuberculosis; experiment: fT>MIC for >= 1 log reduction in CFU count in Mycobacterium tuberculosis H37Rv in using simulated dose of at 100 mg assessed as time during compound concentration exceeds MIC of 0.03125 ug/ml assuming 10% unbound compound concentration by one compartment human pharmacokinetic model; assay type: functional; summary of the method: as §1
[16] = system: Mycobacterium tuberculosis; experiment: fT>MIC for >= 1 log reduction in CFU count in Mycobacterium tuberculosis H37Rv in using simulated dose of at 100 mg assessed as time during compound concentration exceeds MIC of 0.03125 ug/ml assuming 15% unbound compound concentration by one compartment human pharmacokinetic model; assay type: functional; summary of the method: as §1
[17] = system: Mycobacterium tuberculosis; experiment: Antitubercular activity against Mycobacterium tuberculosis H37Rv infected in BALB/c mouse assessed as reduction in log10 CFU count at 96 mg/kg, po for 5 days relative to control; assay type: functional
[18] = system: Mycobacterium tuberculosis; experiment: fT>MIC for >= 1 log reduction in CFU count in Mycobacterium tuberculosis H37Rv in using simulated dose of at 400 mg assessed as time during compound concentration exceeds MIC of 0.25000 ug/ml assuming 7% unbound compound concentration by one compartment human pharmacokinetic model; assay type: functional; summary of the method: as §2
[19] = system: Mycobacterium tuberculosis; experiment: fT>MIC for >= 1 log reduction in CFU count in Mycobacterium tuberculosis H37Rv in using simulated dose of at 400 mg assessed as time during compound concentration exceeds MIC of 0.03125 ug/ml assuming 15% unbound compound concentration by one compartment human pharmacokinetic model; assay type: functional; summary of the method: as §1
[20] = system: Mycobacterium tuberculosis; experiment: fT>MIC for >= 1 log reduction in CFU count in Mycobacterium tuberculosis H37Rv in using simulated dose of at 400 mg assessed as time during compound concentration exceeds MIC of 0.03125 ug/ml assuming 5% unbound compound concentration by one compartment human pharmacokinetic model; assay type: functional; summary of the method: as §1
[21] = system: Mycobacterium tuberculosis; experiment: fT>MIC for >= 1 log reduction in CFU count in Mycobacterium tuberculosis H37Rv in using simulated dose of at 200 mg assessed as time during compound concentration exceeds MIC of 0.25000 ug/ml assuming 10% unbound compound concentration by one compartment human pharmacokinetic model; assay type: functional; summary of the method: as §1
[22] = system: Mycobacterium tuberculosis; experiment: fT>MIC for >= 1 log reduction in CFU count in Mycobacterium tuberculosis H37Rv in using simulated dose of at 200 mg assessed as time during compound concentration exceeds MIC of 0.25000 ug/ml assuming 15% unbound compound concentration by one compartment human pharmacokinetic model; assay type: functional; summary of the method: as §1

## O=[N+]([O-])c1cn2c(n1)OC[C@@H](OCc1ccc(OC(F)(F)F)cc1)C2 [PRETOMANID]
[1]
  fT>MIC: 0%
[2]
  fT>MIC: 67%
[3]
  fT>MIC: 100%
[4]
  fT>MIC: 67%
[5]
  fT>MIC: 0%
[6]
  Activity: Active
[7]
  Activity: Dose-dependent effect
[8]
  MBC: 100 mg/kg
[9]
  fT>MIC: 100%
[10]
  fT>MIC: 100%
[11]
  fT>MIC: 100%
[12]
  fT>MIC: 0%
[13]
  fT>MIC: 67%
[14]
  fT>MIC: 0%
[15]
  fT>MIC: 100%
[16]
  fT>MIC: 100%
[17]
  log10cfu: 2
[18]
  fT>MIC: 4%
[19]
  fT>MIC: 100%
[20]
  fT>MIC: 100%
[21]
  fT>MIC: 0%
[22]
  fT>MIC: 6%
